Laboratory results reported in ChEMBL document CHEMBL1138470, “Discovery and characterization of the N-phenyl-N'-naphthylurea class of p38 kinase inhibitors” (Bioorg Med Chem Lett, 2009).
The source made the active and inactive calls. No cut-off for these calls is given here.

How the values were obtained:
Blood = experiment: Inhibition of LPS-induced TNFalpha production in human whole blood; assay type: functional, tissue-based
Summary of the method: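 LPS-stimulated TNFα production in whole blood from human donors; IC50 reported as geometric mean of 4–12 donor experiments, SD typically ±50% of the value.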

THP-1 = experiment: Inhibition of LPS-induced TNFalpha production in human THP1 cells; assay type: functional, cell-based
Summary of the method: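 LPS-stimulated TNFα release from THP-1 cells; IC50 values are means of 2–4 experiments, SD for n > 2 typically ±50% of the value.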

[1] = Aqueous solubility at pH 7.4; assay type: physicochemical
[2] = molecular target: T1, Mitogen-activated protein kinase 14 (Homo sapiens, UniProt Q16539); experiment: Binding affinity to p38alpha by exchange curve binding kinetic analysis
[3] = molecular target: T1, Mitogen-activated protein kinase 14
[4] = molecular target: 3-phosphoinositide-dependent protein kinase 1 (Homo sapiens) (UniProt O15530); experiment: Inhibition of PDK1 at => 3 ug/mL
[5] = molecular target: Mitogen-activated protein kinase 8 (Homo sapiens) (UniProt P45983); experiment: Inhibition of […] at => 3 ug/mL
[6] = molecular target: Tyrosine-protein kinase Lck (Homo sapiens) (UniProt P06239); experiment: Inhibition of LCK at => 3 ug/mL
Ephrin type-A receptor 3 = Ephrin type-A receptor 3 (Homo sapiens, UniProt P29320); experiment: Inhibition of HEK
[7] = Inhibition of PKA at => […] ug/mL
[8] = Inhibition of pp60src
[9] = molecular target: Epidermal growth factor receptor (Homo sapiens, UniProt P00533); experiment: Inhibition of EGFR
[10] = molecular target: Mitogen-activated protein kinase 9 (Homo sapiens, UniProt P45984); experiment: Inhibition of JNK2alpha2 by exchange curve binding kinetic analysis
[11] = Inhibition of CK2 at => 3 ug/mL
[12] = molecular target: RAF proto-oncogene serine/threonine-protein kinase (Homo sapiens, UniProt P04049); experiment: Inhibition of craf
[13] = molecular target: Tyrosine-protein kinase ABL1 (Homo sapiens, UniProt P00519); experiment: Inhibition of Abl
[14] = molecular target: Dual specificity mitogen-activated protein kinase kinase 1 (Homo sapiens) (UniProt Q02750); experiment: Inhibition of MKK1 at => 3 ug/mL
[15] = molecular target: Ribosomal protein S6 kinase alpha-3 (Homo sapiens) (UniProt P51812); experiment: Inhibition of MAPKAPK1B at => […] ug/mL
[16] = molecular target: Serine/threonine-protein kinase Sgk1 (Homo sapiens) (UniProt O00141); experiment: Inhibition of SGK at => 3 ug/mL
[17] = molecular target: MAP kinase-activated protein kinase 2 (Homo sapiens) (UniProt P49137); experiment: Inhibition of MAPKAPK2 at => […] ug/mL
[18] = molecular target: Tyrosine-protein kinase JAK3 (Homo sapiens) (UniProt P52333); experiment: Inhibition of JAK3 at => 3 ug/mL
[19] = molecular target: Glycogen synthase kinase-3 beta (Homo sapiens) (UniProt P49841); experiment: Inhibition of GSK3-beta at => 3 ug/mL
[20] = Inhibition of VEGFR
[21] = molecular target: Casein kinase I isoform alpha (Homo sapiens) (UniProt P48729); experiment: Inhibition of CK1 at => 3 ug/mL
Ephrin type-A receptor 2 = Ephrin type-A receptor 2 (Homo sapiens, UniProt P29317); experiment: Inhibition of ECK
[22] = molecular target: Cyclin-dependent kinase 1 (Homo sapiens) (UniProt P06493); experiment: Inhibition of CDK1 at => 3 ug/mL
[23] = molecular target: MAP kinase-activated protein kinase 5 (Homo sapiens) (UniProt Q8IW41); experiment: Inhibition of PRAK at => 3 ug/mL
[24] = molecular target: Dual specificity tyrosine-phosphorylation-regulated kinase 1A (Homo sapiens) (UniProt Q13627); experiment: Inhibition of DYRK1A at => 3 ug/mL
[25] = molecular target: Focal adhesion kinase 1 (Homo sapiens) (UniProt Q05397); experiment: Inhibition of PTK2 at => 3 ug/mL
[26] = molecular target: Ribosomal protein S6 kinase alpha-3 (Homo sapiens) (UniProt P51812); experiment: Inhibition of RSK2 at => 3 ug/mL
[27] = molecular target: RAC-alpha serine/threonine-protein kinase (Homo sapiens, UniProt P31749); experiment: Inhibition of PKBalpha/Akt1
[28] = molecular target: Serine/threonine-protein kinase B-raf (Homo sapiens, UniProt P15056); experiment: Inhibition of bRaf
[29] = molecular target: Protein kinase C alpha type (Homo sapiens) (UniProt P17252); experiment: Inhibition of PKCalpha at => 3 ug/mL
[30] = molecular target: Tyrosine-protein kinase BTK (Homo sapiens) (UniProt Q06187); experiment: Inhibition of BTK at => 3 ug/mL
[31] = molecular target: Ribosomal protein S6 kinase beta-1 (Homo sapiens) (UniProt P23443); experiment: Inhibition of S6K1 at => 3 ug/mL
[32] = Inhibition of ERK at => 3 ug/mL
[33] = molecular target: Insulin-like growth factor 1 receptor (Homo sapiens) (UniProt P08069); experiment: Inhibition of IGF1R at => 3 ug/mL
[34] = molecular target: Tyrosine-protein kinase SYK (Homo sapiens) (UniProt P43405); experiment: Inhibition of SYK at => 3 ug/mL
[35] = molecular target: Insulin receptor (Homo sapiens) (UniProt P06213); experiment: Inhibition of IR at => 3 ug/mL
[36] = Inhibition of PHK1 at => 3 ug/mL
[37] = molecular target: Tyrosine-protein kinase TXK (Homo sapiens) (UniProt P42681); experiment: Inhibition of TXK at => 3 ug/mL
[38] = Inhibition of PI3K at => 3 ug/mL
[39] = Inhibition of FGFR
[40] = molecular target: Mitogen-activated protein kinase kinase kinase 14 (Homo sapiens) (UniProt Q99558); experiment: Inhibition of NIK at => 3 ug/mL
Mus musculus = experiment: Inhibition of LPS-induced endotoxemia in mouse assessed as inhibition of TNFalpha production at 3 mg/kg, po; assay type: functional
Summary of the method: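 Mouse LPS-induced endotoxemia model; compound given orally at 3 mg/kg, and TNFα production is measured and expressed as percent inhibition.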

[41] = molecular target: Tyrosine-protein kinase Lyn (Homo sapiens, UniProt P07948); experiment: Inhibition of Lyn
[42] = Inhibition of IKK at => 3 ug/mL
[43] = molecular target: Rho-associated protein kinase 2 (Homo sapiens) (UniProt O75116); experiment: Inhibition of ROCK2 at => 3 ug/mL
[44] = molecular target: Hepatocyte growth factor receptor (Homo sapiens) (UniProt P08581); experiment: Inhibition of HGFR at => 3 ug/mL
[45] = molecular target: Tyrosine-protein kinase CSK (Homo sapiens) (UniProt P41240); experiment: Inhibition of CSK at 3 uM
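Throughout, for Tm: thermal denaturation measurement of the p38alpha–inhibitor complex, reporting its melting point as a readout of binding.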

T1 sequence (Q16539 whole entry): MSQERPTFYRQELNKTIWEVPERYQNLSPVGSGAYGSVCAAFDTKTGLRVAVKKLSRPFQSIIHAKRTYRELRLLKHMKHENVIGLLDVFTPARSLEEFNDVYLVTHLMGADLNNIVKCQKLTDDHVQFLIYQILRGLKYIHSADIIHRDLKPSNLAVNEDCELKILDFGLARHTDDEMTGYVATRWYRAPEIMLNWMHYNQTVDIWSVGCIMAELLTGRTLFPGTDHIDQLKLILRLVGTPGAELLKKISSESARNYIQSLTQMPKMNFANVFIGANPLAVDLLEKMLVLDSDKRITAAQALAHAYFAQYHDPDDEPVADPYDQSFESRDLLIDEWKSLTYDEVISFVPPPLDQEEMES
Sequence of Ribosomal protein S6 kinase alpha-3 (Homo sapiens) (P51812 whole entry): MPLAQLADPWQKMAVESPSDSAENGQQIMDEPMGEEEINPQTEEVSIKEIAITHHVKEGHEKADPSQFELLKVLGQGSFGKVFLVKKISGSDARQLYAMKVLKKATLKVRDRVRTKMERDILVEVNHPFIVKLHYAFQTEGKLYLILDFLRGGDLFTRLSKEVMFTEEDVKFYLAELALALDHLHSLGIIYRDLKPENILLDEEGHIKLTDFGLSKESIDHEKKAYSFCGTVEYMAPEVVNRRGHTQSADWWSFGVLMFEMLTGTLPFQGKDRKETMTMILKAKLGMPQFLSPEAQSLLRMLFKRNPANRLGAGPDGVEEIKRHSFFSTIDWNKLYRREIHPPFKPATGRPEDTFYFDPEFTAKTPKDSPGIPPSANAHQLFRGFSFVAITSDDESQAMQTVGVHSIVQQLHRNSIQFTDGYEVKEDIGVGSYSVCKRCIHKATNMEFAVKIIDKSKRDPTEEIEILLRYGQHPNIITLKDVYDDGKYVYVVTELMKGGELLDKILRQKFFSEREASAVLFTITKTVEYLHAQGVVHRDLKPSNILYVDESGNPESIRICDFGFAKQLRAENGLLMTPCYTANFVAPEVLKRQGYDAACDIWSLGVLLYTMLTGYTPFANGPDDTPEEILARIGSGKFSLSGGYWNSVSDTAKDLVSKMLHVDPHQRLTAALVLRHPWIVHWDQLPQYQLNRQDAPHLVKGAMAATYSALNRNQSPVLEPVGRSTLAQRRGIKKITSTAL
Sequence of Serine/threonine-protein kinase B-raf (P15056 whole entry): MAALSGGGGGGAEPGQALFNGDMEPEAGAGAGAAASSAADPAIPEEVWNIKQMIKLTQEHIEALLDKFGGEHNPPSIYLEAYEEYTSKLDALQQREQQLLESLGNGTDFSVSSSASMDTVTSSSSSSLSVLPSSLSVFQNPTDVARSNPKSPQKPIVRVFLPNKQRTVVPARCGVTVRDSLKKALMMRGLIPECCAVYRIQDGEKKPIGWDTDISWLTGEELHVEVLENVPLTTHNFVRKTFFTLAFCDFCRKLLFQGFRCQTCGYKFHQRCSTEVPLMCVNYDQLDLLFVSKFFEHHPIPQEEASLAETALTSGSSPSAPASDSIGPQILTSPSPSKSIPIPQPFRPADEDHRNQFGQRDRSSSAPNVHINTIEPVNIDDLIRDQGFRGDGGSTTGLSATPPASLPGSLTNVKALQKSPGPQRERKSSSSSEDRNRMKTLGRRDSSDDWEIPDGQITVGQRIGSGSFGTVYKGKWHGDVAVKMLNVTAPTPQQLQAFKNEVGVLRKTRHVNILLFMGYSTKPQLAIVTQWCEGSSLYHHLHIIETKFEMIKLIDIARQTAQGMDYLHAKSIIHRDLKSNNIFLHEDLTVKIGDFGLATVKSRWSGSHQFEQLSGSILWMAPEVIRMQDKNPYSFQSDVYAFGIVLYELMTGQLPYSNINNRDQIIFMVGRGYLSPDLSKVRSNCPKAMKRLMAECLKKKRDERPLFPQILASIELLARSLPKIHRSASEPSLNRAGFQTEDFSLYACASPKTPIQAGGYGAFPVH
Sequence of Ribosomal protein S6 kinase beta-1 (Homo sapiens) (P23443 whole entry, looked up): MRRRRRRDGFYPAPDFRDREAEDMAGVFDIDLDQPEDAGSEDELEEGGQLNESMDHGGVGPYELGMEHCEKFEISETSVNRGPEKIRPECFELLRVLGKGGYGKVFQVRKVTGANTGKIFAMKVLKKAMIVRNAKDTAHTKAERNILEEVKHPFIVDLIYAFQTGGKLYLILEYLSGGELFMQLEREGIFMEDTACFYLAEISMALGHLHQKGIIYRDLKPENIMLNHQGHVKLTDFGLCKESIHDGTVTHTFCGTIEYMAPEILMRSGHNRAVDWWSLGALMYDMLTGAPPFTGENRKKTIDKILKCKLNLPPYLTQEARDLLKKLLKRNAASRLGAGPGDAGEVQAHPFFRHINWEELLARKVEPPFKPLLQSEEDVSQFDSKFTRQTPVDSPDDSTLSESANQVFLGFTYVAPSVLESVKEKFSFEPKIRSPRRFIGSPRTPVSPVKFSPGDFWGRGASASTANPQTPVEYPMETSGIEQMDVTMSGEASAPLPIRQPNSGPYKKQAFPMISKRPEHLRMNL
Sequence of Tyrosine-protein kinase BTK (Homo sapiens) (Q06187 whole entry): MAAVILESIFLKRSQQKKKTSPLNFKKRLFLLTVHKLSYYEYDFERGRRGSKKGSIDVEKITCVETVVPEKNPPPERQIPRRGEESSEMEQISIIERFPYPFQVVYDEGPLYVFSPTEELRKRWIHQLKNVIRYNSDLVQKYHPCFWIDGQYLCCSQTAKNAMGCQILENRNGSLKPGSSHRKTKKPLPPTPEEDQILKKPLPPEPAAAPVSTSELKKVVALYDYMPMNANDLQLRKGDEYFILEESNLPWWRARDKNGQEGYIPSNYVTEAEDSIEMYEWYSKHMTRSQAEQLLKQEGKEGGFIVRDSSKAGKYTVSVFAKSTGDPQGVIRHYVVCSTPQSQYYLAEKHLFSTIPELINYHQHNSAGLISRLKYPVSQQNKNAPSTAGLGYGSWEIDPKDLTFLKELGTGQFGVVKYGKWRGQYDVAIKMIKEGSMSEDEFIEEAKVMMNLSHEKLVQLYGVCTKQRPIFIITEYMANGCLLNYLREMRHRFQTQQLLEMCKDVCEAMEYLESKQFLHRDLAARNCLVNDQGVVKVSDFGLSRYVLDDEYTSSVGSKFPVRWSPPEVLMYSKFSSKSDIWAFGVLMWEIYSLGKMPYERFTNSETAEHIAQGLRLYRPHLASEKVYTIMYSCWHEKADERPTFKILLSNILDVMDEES
Sequence of Tyrosine-protein kinase ABL1 (P00519 whole entry): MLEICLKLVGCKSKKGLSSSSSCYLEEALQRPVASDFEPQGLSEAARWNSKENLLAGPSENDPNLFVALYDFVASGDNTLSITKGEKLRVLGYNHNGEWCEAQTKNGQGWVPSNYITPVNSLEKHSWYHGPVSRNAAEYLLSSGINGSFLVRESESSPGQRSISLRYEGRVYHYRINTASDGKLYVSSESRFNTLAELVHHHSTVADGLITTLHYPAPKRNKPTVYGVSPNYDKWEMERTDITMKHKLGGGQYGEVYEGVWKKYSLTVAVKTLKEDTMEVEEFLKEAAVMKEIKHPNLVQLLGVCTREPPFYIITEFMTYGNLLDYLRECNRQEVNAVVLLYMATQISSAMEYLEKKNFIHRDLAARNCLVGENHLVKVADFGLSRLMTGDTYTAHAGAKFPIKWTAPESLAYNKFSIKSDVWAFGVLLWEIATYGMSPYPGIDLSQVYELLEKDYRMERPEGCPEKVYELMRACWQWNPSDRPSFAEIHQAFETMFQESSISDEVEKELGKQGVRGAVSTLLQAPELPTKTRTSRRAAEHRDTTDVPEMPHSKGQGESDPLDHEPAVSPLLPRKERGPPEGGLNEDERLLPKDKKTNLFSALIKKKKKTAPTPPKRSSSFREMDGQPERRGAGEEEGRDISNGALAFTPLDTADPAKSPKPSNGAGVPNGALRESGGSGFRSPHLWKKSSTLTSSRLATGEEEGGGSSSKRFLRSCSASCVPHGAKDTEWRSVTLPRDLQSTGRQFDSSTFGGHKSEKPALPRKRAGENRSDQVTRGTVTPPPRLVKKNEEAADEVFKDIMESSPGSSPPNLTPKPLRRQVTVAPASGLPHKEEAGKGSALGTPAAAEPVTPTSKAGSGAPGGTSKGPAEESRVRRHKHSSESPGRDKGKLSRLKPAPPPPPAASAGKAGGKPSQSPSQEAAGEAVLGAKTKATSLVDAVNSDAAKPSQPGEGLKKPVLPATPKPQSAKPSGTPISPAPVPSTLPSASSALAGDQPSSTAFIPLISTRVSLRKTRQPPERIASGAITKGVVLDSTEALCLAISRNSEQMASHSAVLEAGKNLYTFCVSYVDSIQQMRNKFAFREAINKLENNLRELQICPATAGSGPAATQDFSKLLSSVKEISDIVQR
Sequence of Tyrosine-protein kinase CSK (Homo sapiens) (P41240 2-450 limits assumed): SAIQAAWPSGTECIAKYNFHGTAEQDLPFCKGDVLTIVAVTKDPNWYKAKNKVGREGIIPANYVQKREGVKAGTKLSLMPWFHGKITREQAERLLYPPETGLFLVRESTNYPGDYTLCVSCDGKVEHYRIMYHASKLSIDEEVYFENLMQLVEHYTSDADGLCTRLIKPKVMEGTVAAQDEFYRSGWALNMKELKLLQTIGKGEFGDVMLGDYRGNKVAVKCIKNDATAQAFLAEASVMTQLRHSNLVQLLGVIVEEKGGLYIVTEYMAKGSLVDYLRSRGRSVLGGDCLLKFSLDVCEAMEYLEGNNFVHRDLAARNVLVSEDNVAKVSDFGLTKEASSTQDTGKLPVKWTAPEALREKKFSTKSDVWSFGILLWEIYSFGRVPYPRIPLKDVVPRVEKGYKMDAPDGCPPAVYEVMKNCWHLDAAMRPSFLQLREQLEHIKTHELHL
Sequence of Dual specificity mitogen-activated protein kinase kinase 1 (Homo sapiens) (Q02750 whole entry): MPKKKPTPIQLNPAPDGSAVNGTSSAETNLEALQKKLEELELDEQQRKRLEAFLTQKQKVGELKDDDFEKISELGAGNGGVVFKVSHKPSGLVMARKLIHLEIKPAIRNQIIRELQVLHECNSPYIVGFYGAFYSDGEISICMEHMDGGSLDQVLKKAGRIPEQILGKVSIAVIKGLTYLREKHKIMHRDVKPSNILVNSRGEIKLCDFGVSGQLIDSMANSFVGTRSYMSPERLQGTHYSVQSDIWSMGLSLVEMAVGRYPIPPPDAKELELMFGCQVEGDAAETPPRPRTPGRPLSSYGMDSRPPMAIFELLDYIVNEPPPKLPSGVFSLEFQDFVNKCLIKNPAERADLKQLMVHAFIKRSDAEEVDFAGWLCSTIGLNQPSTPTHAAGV

COc1ccc(C(C)(C)C)cc1NC(=O)Nc1ccc(-c2ccc(CN3CCOCC3)nc2)c2ccccc12
IC50 (Blood): 0.14 µM | IC50 (THP-1): 0.0055 µM | solubility [1]: < 0.5 µg/mL | Kd [2]: 0.0018 µM | Tm [3]: 57.9 °C

COc1c(NC(=O)Nc2ccc(-c3ccc(CN4CCOCC4)nc3)c3ccccc23)cc(C(C)(C)C)cc1NS(C)(=O)=O
Activity [4]: inactive | Activity [5]: inactive | Activity [6]: inactive | IC50 (Ephrin type-A receptor 3): 3.2 µM | Activity [7]: inactive | IC50 [8]: 8.2 µM | IC50 [9]: 5.4 µM | IC50 [10]: 0.003 µM | Activity [11]: inactive | IC50 [12]: 0.88 µM | IC50 [13]: 0.48 µM | IC50 (Blood): 0.046 µM | Activity [14]: inactive | IC50 (THP-1): 0.01 µM | Activity [15]: inactive | Activity [16]: inactive | Activity [17]: inactive | Activity [18]: inactive | Activity [19]: inactive | IC50 [20]: 3 µM | Activity [21]: inactive | IC50 (Ephrin type-A receptor 2): 5.2 µM | Activity [22]: inactive | Activity [23]: inactive | Activity [24]: inactive | Tm [3]: 63.3 °C | Activity [25]: inactive | Activity [26]: inactive | IC50 [27]: 6.4 µM | IC50 [28]: 7.2 µM | Activity [29]: inactive | Activity [30]: inactive | Activity [31]: inactive | Activity [32]: inactive | Activity [33]: inactive | Activity [34]: inactive | Activity [35]: inactive | Activity [36]: inactive | Activity [37]: inactive | Activity [38]: inactive | IC50 [39]: 7.7 µM | Activity [40]: inactive | inhibition in vivo at 3 mg/kg (Mus musculus): 57% | IC50 [41]: 2.4 µM | Activity [42]: inactive | Activity [43]: inactive | Activity [44]: inactive | inhibition [45]: 62%
